We go through one molecule from ChEMBL document CHEMBL4699650, “SAR Investigation and Discovery of Water-Soluble 1-Methyl-1,4-dihydroindeno[1,2-c]pyrazoles as Potent Tubulin Polymerization Inhibitors” (J Med Chem, 2020).

The term GI50 denotes the concentration giving 50% growth inhibition. As a reminder, the IC50 is the concentration that inhibits the measured activity by half. What is called solubility is the dissolved amount per volume that the medium holds.

The target in data set [1] is Tubulin beta (Homo sapiens) (UniProt P68371+Q9H4B7+Q13509+P04350+Q3ZCM7+P07437+Q13885+Q9BVA1+Q9BUF5+A6NNZ2). The data set is described as follows: Inhibition of N,N'-Ethylenebis(iodoacetamide) binding to beta-tubulin in human HepG2 cells assessed as reduction in EBI/beta-tubulin adduct formation preincubated for 2 hrs followed by EBI addition and measured after 1.5 hrs by Western blot analysis. Format: cell-based. To be noted: dose microM 0.2-25, time 3.5 hrs. In a few lines:
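HepG2 seeded 5 × 10⁵ cells/well, adhered overnight. […] Lysate protein (20 μg) run on 10% polyacrylamide gel on ice and transferred to PVDF. Probed with anti-β-tubulin 16 h at 4 °C, then HRP secondary. Chemiluminescence detection.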

The test system of data set [2] is HepG2. The experiment in a line: Antitumor activity against human HepG2 cells xenografted in Balb/c nude mouse assessed as reduction in tumor volume at 25 mg/kg, ig qd administered for 21 days measured at 3 days interval during compound dosing relative to control. Format: functional. More on the design: scale not given: the % may be the effect or the level left. The settings on record: time 21 day. (In xenograft studies the graft and the host belong to different species.)

Data set [3] relates to HepG2. The experiment in a line: Induction of apoptosis in human HepG2 cells assessed as necrotic cells at 10 nM incubated for 24 hrs by Annexin V-PE and 7-AAD staining based flow cytometry (reference value: 0.34 %). Format: functional. In a few lines:
(§1)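 HepG2 cells seeded at 3 × 10⁵ cells/well, adhered overnight, exposed at 5, 10 or 20 nM for 12 or 24 h. Harvested into Annexin V binding buffer and stained with annexin V-PE and 7-AAD for 15 min at room temperature in the dark, then analysed by flow cytometry. Gates: live (−/−), early apoptotic (+/−), late apoptotic (+/+), necrotic (−/+).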
On the technique in general: In flow cytometry, cells or beads pass a laser one at a time.

For data set [4], the system named is HepG2. The experiment in a line: Induction of apoptosis in human HepG2 cells assessed as late apoptotic cells at 20 nM incubated for 24 hrs by Annexin V-PE and 7-AAD staining based flow cytometry (reference value: 2.33 %). The data set is classed as functional. In a few lines:
as §1

Data set [5] has as its system HepG2. The data set is described as follows: Antiproliferation activity against human HepG2 cells assessed as cell growth inhibition measured after 72 hrs by MTT assay. Format: functional. A digest of the protocol:
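Cells grown in RPMI-1640 with 10% FBS at 37 °C, 5% CO2, seeded at 4−7 × 10³ cells/well and left to adhere overnight. Exposed to a range of concentrations for 72 h, then MTT (2.5 mg/mL stock) added for 4 h. Formazan dissolved in DMSO and absorbance read at 570 nm. GI50 taken as the concentration giving 50% growth inhibition, reported as mean ± SD of at least three independent experiments.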
Background: Tetrazolium dyes change colour on reduction, which living cells bring about.

For data set [6], the system named is HepG2. The data set is described as follows: Antitumor activity against human HepG2 cells xenografted in Balb/c nude mouse assessed as reduction in tumor volume at 10 mg/kg, iv administered every 2 days for 21 days and measured at 3 days interval during compound dosing. The data set is classed as functional. Also on record: scale not given: the % may be the effect or the level left. The settings on record: time 21 day. In a few lines: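 Nude mice received 200 μL PBS containing HepG2 at 1 × 10⁷ cells/mL subcutaneously in the right armpit. Randomised at 90 mm³ tumour volume, five per group. Compound given iv as a 2.0 mg/mL solution in distilled water, 5 or 10 mg/kg every two days for 21 days, with a water vehicle group. Tumour volume (L × W²/2) and body weight recorded every 3 days. Inhibition = (1 − RTV treated/RTV vehicle) × 100%.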

In data set [7] the test system is HepG2. The data set is described as follows: Induction of apoptosis in human HepG2 cells assessed as necrotic cells at 5 nM incubated for 12 hrs by Annexin V-PE and 7-AAD staining based flow cytometry (reference value: 0.55 %). The data set is classed as functional. In a few lines:
as §1

For data set [8], the system named is HepG2. The data set is described as follows: Induction of cell cycle arrest in human HepG2 cells assessed as accumulation in G2/M phase at 20 nM incubated for 24 hrs by propidium iodide staining based flow cytometry (reference value: 12.59%). The data set is classed as functional.
Data set [9] concerns HepG2. The experiment in a line: Induction of apoptosis in human HepG2 cells assessed as live cells at 20 nM incubated for 12 hrs by Annexin V-PE and 7-AAD staining based flow cytometry (reference value: 92.1%). Format: functional. A digest of the protocol:
as §1

In data set [10] the test system is HepG2. The experiment in a line: Induction of apoptosis in human HepG2 cells assessed as early apoptotic cells at 20 nM incubated for 24 hrs by Annexin V-PE and 7-AAD staining based flow cytometry (reference value: 4.16 %). Format: functional. In a few lines: as §1
Data set [11] relates to HepG2. The experiment in a line: Induction of apoptosis in human HepG2 cells assessed as decrease in Bcl-2 expression incubated for 24 hrs by Western blot analysis. Format: functional, cell-based. The settings on record: dose nM 2.5-20, time 24.0 hrs. A digest of the protocol:
(§2)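 Lysates (20 μg protein) separated by 10% PAGE and blotted to PVDF. Probed for Bax, Bcl-2, cleaved caspase-3 and cleaved PARP, detected by ECL and quantified by densitometry.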

Data set [12] can be described thus: Inhibition of porcine brain tubulin polymerization measured every 60 sec for 60 mins in presence of GTP by fluorescence assay. More on the design: species or system Sus scrofa. In a few lines:
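Fluorescence kit assay using 2 mg/mL porcine brain tubulin with 2 mM MgCl₂, 0.5 mM EGTA, 1 mM GTP and 15% glycerol. Compound at various concentrations preincubated 1 min at 37 °C before adding the tubulin mix. Read at ex 355/em 460 nm every 60 s for 60 min. IC50 is the concentration giving 50% inhibition at 60 min; mean ± SD of ≥3 independent experiments.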

Data set [13] in a line: Toxicity in Balb/c nude mouse xenografted with human HepG2 cells assessed as adverse signs at 25 mg/kg, po qd administered for 21 days. Format: organism-based. The settings on record: in vivo, 504 h, time 21 day. In a few lines: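 Nude mice received 200 μL PBS with HepG2 cells (1 × 10⁷ cells/mL) subcutaneously in the right armpit. At 90 mm³ tumour volume, randomized to 5 per group. Dosed 25 mg/kg as a 2.5 mg/mL distilled-water solution, intragastric once daily for 21 days; distilled water as vehicle. Body weight recorded every 3 days; change given as initial vs end weight.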

For data set [14], the target named is Tubulin (Homo sapiens) (UniProt P68371+Q9H4B7+P0DPH7+P68366+Q13509+Q71U36+P04350+Q3ZCM7+P07437+P68363+Q9BQE3+Q6PEY2+Q13885+Q9BVA1+Q9BUF5). The experiment in a line: Induction of microtubule cytoskeleton disruption in human HepG2 cells assessed as microtubule shrinkage to the cell border at 10 nM measured after 24 hrs by Hoechst 33342 staining based immunofluorescence confocal microscopy analysis. A digest of the protocol: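 Fixed in ice-cold methanol/acetic acid 3:1, permeabilized 0.3% Triton X-100, blocked 5% BSA. Mouse anti-tubulin overnight at 4 °C, then TRITC anti-mouse IgG 2 h at 37 °C. Imaged by laser scanning confocal microscopy.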

The nature of data set [15]: Aqueous solubility of compound in DMSO at pH 7.4 by HPLC analysis. The data set is classed as physicochemical. To be noted: aqueous medium. A digest of the protocol:
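Solubility measured at pH 7.4. DMSO stock (10 mg/mL) diluted in methanol to five levels to build an HPLC peak-area standard curve. Compound added to 1 mL buffer to make a saturated solution, and the peak area of that solution analysed by HPLC on a C18 column. Solubility calculated from the standard curve.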

The subject of data set [16] is HepG2. The data set is described as follows: Induction of apoptosis in human HepG2 cells assessed as live cells at 5 nM incubated for 12 hrs by Annexin V-PE and 7-AAD staining based flow cytometry (reference value: 92.1%). Format: functional. A digest of the protocol: as §1
Data set [17] concerns HepG2. The data set is described as follows: Induction of apoptosis in human HepG2 cells assessed as increase in cleaved caspase-3 expression incubated for 24 hrs by Western blot analysis. The settings on record: dose nM 2.5-20, time 24.0 hrs. Format: functional, cell-based. In a few lines: as §2
For data set [18], the system named is HepG2. The data set is described as follows: Induction of apoptosis in human HepG2 cells assessed as late apoptotic cells at 10 nM incubated for 12 hrs by Annexin V-PE and 7-AAD staining based flow cytometry (reference value: 2.79%). The data set is classed as functional. In a few lines:
as §1

The source made the active and inactive calls. The rule behind the calls is not given here.

As to `CCOc1cccc(Nc2nn(C)c3c2Cc2cc(OCC)c(OCCCN)cc2-3)c1`, the inhibition entry in [1] is “Dose-dependent effect”. Moreover, the Activity in data set [2] came to 57%; in data set [3], 0.61%; in data set [4] it was 10.7%; in data set [6], 68%; in data set [7] it was 0.43%; in data set [8], 88.46%. The Activity in [9] was 77.7%; in data set [10], 36.6%; in data set [11], “Dose-dependent effect”; in data set [13], “Non-Toxic”; in [16] it was 90.4%; in data set [17] it was “Dose-dependent effect”. Also, the Activity in data set [18] worked out at 4.39%. Besides, the GI50 in [5] is 2.4 nM. Moreover, the IC50 in data set [12] worked out at 3700 nM. The result in data set [14] was Active. Moreover, the solubility in data set [15] is above 1000 µg/mL.
